The results in this text go back to ChEMBL document CHEMBL1140375, “Selective inhibitors of the serine protease plasmin: probing the S3 and S3' subsites using a combinatorial library” (J Med Chem, 2005).

One assay concerns the target Plasminogen (Homo sapiens, UniProt P00747). In words: Inhibitory concentration against plasmin. Summed up:
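Plasmin is cleaving D-Val-Leu-Lys-pNA, kept constant at its measured KM (167 μM). Reactions were run at 25 °C in 50 mM sodium phosphate buffer, pH 7.4, containing 10% DMSO final. Initial velocity was read as p-nitroaniline release at 405 nm between 30 and 120 s post-mixing. IC50 was determined from inhibited versus uninhibited rates.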

The next assay has as its target Plasma kallikrein (Homo sapiens, UniProt P03952). In words: Inhibitory concentration against kallikrein.
The target in another assay is Serine protease 1 (Homo sapiens, UniProt P07477). Description: Inhibitory concentration against trypsin. Summed up:
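For trypsin, the substrate was D-Phe-Pip-Arg-pNA at its KM of 122 μM. Assays were run at 25 °C in 50 mM sodium phosphate pH 7.4 with 10% DMSO final. Initial rates came from the 405 nm p-nitroaniline signal over 30–120 s after mixing. IC50 values came from comparing rates with and without inhibitor.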

The next assay concerns the target Prothrombin (Homo sapiens, UniProt P00734). Description: Inhibitory concentration against thrombin. Summed up:
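Thrombin is tested against chromogenic D-Phe-Pip-Arg-pNA at its KM, measured as 45 μM. Conditions were 50 mM sodium phosphate (pH 7.4), 10% DMSO final, 25 °C. p-Nitroaniline formation was followed at 405 nm from 30 to 120 s after mixing to give initial rates, from which IC50 was obtained.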

Starred links: 1 amine or outer side, 2 acyl side, 3 side chain; linkers in the order of their positions; H or OH if unused. Non-standard residues stand in square brackets, D forms with d. Residues, ends and D or L forms follow the SMILES beside them. *: point of attachment. Gly(2S-L-tryptophyl) = N[C@H](C(=O)O)C(=O)[C@@H](N)Cc1c[nH]c2ccccc12; X1 = O=C1[C@@H](CCC(=O)[*:2])CCC[C@H]1N[*:1]; Cbz = O=C(OCc1ccccc1)*

Sequence of Plasminogen (P00747 97-580 limits assumed): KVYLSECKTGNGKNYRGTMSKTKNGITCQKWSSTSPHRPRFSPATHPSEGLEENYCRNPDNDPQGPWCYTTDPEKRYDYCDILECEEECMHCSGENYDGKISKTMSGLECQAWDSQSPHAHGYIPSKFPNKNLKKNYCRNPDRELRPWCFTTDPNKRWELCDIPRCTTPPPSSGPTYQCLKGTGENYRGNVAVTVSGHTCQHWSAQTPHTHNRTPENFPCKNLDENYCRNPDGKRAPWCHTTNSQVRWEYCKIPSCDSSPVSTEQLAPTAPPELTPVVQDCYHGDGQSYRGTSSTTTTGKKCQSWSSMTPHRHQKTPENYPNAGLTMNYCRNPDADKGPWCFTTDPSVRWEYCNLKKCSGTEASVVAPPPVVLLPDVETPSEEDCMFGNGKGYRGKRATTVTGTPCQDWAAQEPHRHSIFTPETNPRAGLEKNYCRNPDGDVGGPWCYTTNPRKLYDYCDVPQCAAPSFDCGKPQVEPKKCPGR
Sequence of Plasminogen (P00747 581-810 limits assumed): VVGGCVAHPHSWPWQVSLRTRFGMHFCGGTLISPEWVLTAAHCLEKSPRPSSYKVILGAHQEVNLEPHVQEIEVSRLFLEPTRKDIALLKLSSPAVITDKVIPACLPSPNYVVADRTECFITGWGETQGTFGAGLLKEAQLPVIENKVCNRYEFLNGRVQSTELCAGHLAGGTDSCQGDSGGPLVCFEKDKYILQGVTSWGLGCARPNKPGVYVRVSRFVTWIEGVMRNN
Sequence of Plasma kallikrein (P03952 20-390 limits assumed): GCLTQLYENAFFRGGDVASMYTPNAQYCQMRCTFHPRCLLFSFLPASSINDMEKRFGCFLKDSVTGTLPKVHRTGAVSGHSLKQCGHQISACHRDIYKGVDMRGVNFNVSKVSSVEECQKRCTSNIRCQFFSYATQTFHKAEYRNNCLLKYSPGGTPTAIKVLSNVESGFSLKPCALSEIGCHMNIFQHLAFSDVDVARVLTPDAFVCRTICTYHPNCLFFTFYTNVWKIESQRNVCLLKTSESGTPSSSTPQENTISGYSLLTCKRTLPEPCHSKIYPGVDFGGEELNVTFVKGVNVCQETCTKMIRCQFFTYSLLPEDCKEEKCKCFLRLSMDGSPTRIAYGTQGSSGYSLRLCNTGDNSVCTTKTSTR
Sequence of Plasma kallikrein (P03952 391-638 limits assumed): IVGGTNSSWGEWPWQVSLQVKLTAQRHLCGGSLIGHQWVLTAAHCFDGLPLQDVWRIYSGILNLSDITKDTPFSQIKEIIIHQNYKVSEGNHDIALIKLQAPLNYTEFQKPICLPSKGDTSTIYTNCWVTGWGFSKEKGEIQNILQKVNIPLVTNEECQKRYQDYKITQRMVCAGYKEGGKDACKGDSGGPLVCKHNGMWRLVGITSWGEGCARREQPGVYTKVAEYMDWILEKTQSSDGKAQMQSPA
Sequence of Serine protease 1 (P07477 whole entry): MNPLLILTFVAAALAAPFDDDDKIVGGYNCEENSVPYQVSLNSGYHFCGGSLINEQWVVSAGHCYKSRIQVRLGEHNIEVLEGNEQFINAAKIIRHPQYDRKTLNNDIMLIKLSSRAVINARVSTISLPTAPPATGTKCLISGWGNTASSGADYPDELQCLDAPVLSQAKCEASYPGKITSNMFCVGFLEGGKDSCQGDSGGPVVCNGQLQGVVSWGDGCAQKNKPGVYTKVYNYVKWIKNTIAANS

As a reminder, the IC50 is the midpoint of a concentration-inhibition curve. Lower therefore signals inhibition by little substance. With `COC(=O)[C@@H](NC(=O)[C@@H](NC(=O)CC[C@H]1CCC[C@@H](NC(=O)[C@@H](NC(=O)[C@@H](NC(=O)OCc2ccccc2)C(=O)[C@@H](N)Cc2c[nH]c3ccccc23)C(=O)[C@@H](N)Cc2c[nH]c3ccccc23)C1=O)C(=O)[C@@H](N)Cc1c[nH]c2ccccc12)C(=O)[C@@H](N)C(C)C`, on Plasminogen, the IC50 is 14.1 µM.

As for `COC(=O)[C@@H](NC(=O)[C@@H](NC(=O)CC[C@H]1CCC[C@@H](NC(=O)[C@@H](NC(=O)[C@@H](NC(=O)OCc2ccccc2)C(=O)[C@@H](N)Cc2c[nH]c3ccccc23)C(=O)[C@@H](N)Cc2c[nH]c3ccccc23)C1=O)C(=O)[C@@H](N)Cc1c[nH]c2ccccc12)C(=O)[C@@H](N)Cc1ccccc1`, the IC50 on Plasminogen worked out at 3.3 µM.

Compound `CC[C@H](C)[C@H](N)C(=O)[C@H](NC(=O)[C@@H](NC(=O)CC[C@H]1CCC[C@@H](NC(=O)[C@@H](NC(=O)[C@@H](NC(=O)OCc2ccccc2)C(=O)[C@@H](N)Cc2c[nH]c3ccccc23)C(=O)[C@@H](N)Cc2c[nH]c3ccccc23)C1=O)C(=O)[C@@H](N)Cc1c[nH]c2ccccc12)C(=O)OC` yielded an IC50 against Plasminogen of 13.5 µM.

`COC(=O)[C@@H](NC(=O)[C@@H](NC(=O)CC[C@H]1CCC[C@@H](NC(=O)[C@@H](NC(=O)[C@@H](NC(=O)OCc2ccccc2)C(=O)[C@@H](N)Cc2c[nH]c3ccccc23)C(=O)[C@@H](N)Cc2c[nH]c3ccccc23)C1=O)C(=O)[C@@H](N)Cc1c[nH]c2ccccc12)C(=O)[C@@H](N)CC(C)C` had an IC50 on Plasminogen of 3.2 µM.

`COC(=O)[C@@H](NC(=O)[C@@H](NC(=O)CC[C@H]1CCC[C@@H](NC(=O)[C@@H](NC(=O)[C@@H](NC(=O)OCc2ccccc2)C(=O)[C@@H](N)Cc2c[nH]c3ccccc23)C(=O)[C@@H](N)Cc2c[nH]c3ccccc23)C1=O)C(=O)[C@@H](N)Cc1c[nH]c2ccccc12)C(=O)[C@H](C)N` showed an IC50 against Plasminogen of 6.6 µM.

Turning to `COC(=O)[C@@H](NC(=O)[C@@H](NC(=O)CC[C@H]1CCC[C@@H](NC(=O)[C@@H](NC(=O)[C@@H](NC(=O)OCc2ccccc2)C(=O)[C@@H](N)Cc2c[nH]c3ccccc23)C(=O)[C@@H](N)Cc2c[nH]c3ccccc23)C1=O)C(=O)[C@@H](N)Cc1c[nH]c2ccccc12)C(=O)[C@@H](N)Cc1ccc(O)cc1`, the 50% inhibitory concentration (IC50) against Plasma kallikrein is greater than 400 µM; against Serine protease 1, greater than 400 µM; against Prothrombin, greater than 400 µM; on Plasminogen, 2.7 µM.

Take `COC(=O)[C@@H](NC(=O)[C@@H](NC(=O)CC[C@H]1CCC[C@@H](NC(=O)[C@@H](NC(=O)[C@@H](NC(=O)OCc2ccccc2)C(=O)[C@@H](N)Cc2c[nH]c3ccccc23)C(=O)[C@@H](N)Cc2c[nH]c3ccccc23)C1=O)C(=O)[C@@H](N)Cc1c[nH]c2ccccc12)C(=O)[C@@H](N)Cc1c[nH]c2ccccc12` (Cbz-[Gly(2S-L-tryptophyl)][Gly(2S-L-tryptophyl)][X1][Gly(2S-L-tryptophyl)][Gly(2S-L-tryptophyl)]-OMe): the IC50 at Plasminogen is 3.6 µM.
